From ChEMBL document CHEMBL1255336, “Single-dose safety and pharmacokinetics of ST-246, a novel orthopoxvirus egress inhibitor” (Antimicrob Agents Chemother, 2008)

How the values were obtained:
[1] = Terminal half life in fasting healthy human at 500 mg, po administered as single dose measured after 48 hrs; format: ADME, organism-based; conditions: in vivo
Method in brief: (§1)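 Healthy volunteers, 8 per group on active drug (2 placebo), single fasting oral dose. Venous plasma drawn predose and 0.5–12, 24, 48 h postdose, kept at –70°C, assayed by validated LC-MS/MS with analog internal standard. Noncompartmental analysis on actual times; Tmax observed directly; kel by log-linear regression of ≥3 terminal points; CL = dose/AUC0-∞. Median values.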

[2] = Terminal half life in fasting healthy human at 1000 mg, po administered as single dose measured after 48 hrs; format: ADME, organism-based; conditions: in vivo; method in brief: as §1
[3] = Terminal half life in fasting healthy human at 2000 mg, po administered as single dose measured after 48 hrs; format: ADME, organism-based; conditions: in vivo; method in brief: as §1
[4] = Terminal half life in nonfasting healthy human at 1000 mg, po administered as single dose measured after 72 hrs; format: ADME, organism-based; conditions: in vivo
Method in brief: (§2)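 Healthy volunteers (8 active, 2 placebo) given a single 1,000 mg oral dose in the fed state. Plasma sampled predose, at 0.5–12 h, 24, 48 and 72 h postdose and analysed by validated LC-MS/MS. Noncompartmental analysis on actual sampling times. Tmax observed directly; t1/2 from kel fitted to ≥3 terminal log-linear points. Median values.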

[5] = Tmax in fasting healthy human at 500 mg, po administered as single dose measured after 48 hrs; format: ADME, organism-based; conditions: in vivo; method in brief: as §1
[6] = Tmax in fasting healthy human at 1000 mg, po administered as single dose measured after 48 hrs; format: ADME, organism-based; conditions: in vivo
[7] = Tmax in fasting healthy human at 2000 mg, po administered as single dose measured after 48 hrs; format: ADME, organism-based; conditions: in vivo; method in brief: as §1
[8] = Tmax in nonfasting healthy human at 1000 mg, po administered as single dose measured after 72 hrs; format: ADME, organism-based; conditions: in vivo; method in brief: as §2
[9] = Cmax in fasting healthy human at 500 mg, po administered as single dose measured after 48 hrs; format: ADME, organism-based; set-up: dose 500 mg, route oral; conditions: in vivo
Method in brief: (§3)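 Randomised placebo-controlled single oral dose in healthy subjects (8 active, 2 placebo per group); groups 1–3 fasting, group 4 nonfasting. Plasma sampled predose to 48 h (groups 1–3) or 72 h (group 4), centrifuged 4°C, stored –70°C. LC-MS/MS with analog internal standard. Noncompartmental analysis on actual times; Cmax observed; AUC by trapezoid rule, extrapolated with kel; CL = dose/AUC0-∞.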

[10] = Cmax in fasting healthy human at 1000 mg, po administered as single dose measured after 48 hrs; format: ADME, organism-based; set-up: dose 1000 mg, route oral; conditions: in vivo; method in brief: as §3
[11] = Cmax in fasting healthy human at 2000 mg, po administered as single dose measured after 48 hrs; format: ADME, organism-based; set-up: dose 2000 mg, route oral; conditions: in vivo; method in brief: as §3
[12] = Cmax in nonfasting healthy human at 1000 mg, po administered as single dose measured after 72 hrs; format: ADME, organism-based; set-up: dose 1000 mg, route oral; conditions: in vivo; method in brief: as §3
[13] = AUClast in fasting healthy human at 500 mg, po administered as single dose measured after 48 hrs; format: ADME, organism-based; set-up: dose 500 mg, time < 48 hr, route oral; conditions: plasma; method in brief: as §3
[14] = AUClast in fasting healthy human at 1000 mg, po administered as single dose measured after 48 hrs; format: ADME, organism-based; set-up: dose 1000 mg, time < 48 hr, route oral; conditions: plasma; method in brief: as §3
[15] = AUClast in fasting healthy human at 2000 mg, po administered as single dose measured after 48 hrs; format: ADME, organism-based; set-up: time < 48 hr, dose 2000 mg, route oral; conditions: plasma; method in brief: as §3
[16] = AUClast in nonfasting healthy human at 1000 mg, po administered as single dose measured after 72 hrs; format: ADME, organism-based; set-up: time < 72 hr, dose 1000 mg, route oral; conditions: plasma; method in brief: as §3
[17] = AUC(0 to infinity) in fasting healthy human at 500 mg, po administered as single dose measured after 48 hrs; format: ADME, organism-based; set-up: dose 500 mg, route oral, time infinity; conditions: plasma; method in brief: as §3
[18] = AUC(0 to infinity) in fasting healthy human at 1000 mg, po administered as single dose measured after 48 hrs; format: ADME, organism-based; set-up: dose 1000 mg, time infinity, route oral; conditions: plasma; method in brief: as §3
[19] = AUC(0 to infinity) in fasting healthy human at 2000 mg, po administered as single dose measured after 48 hrs; format: ADME, organism-based; set-up: dose 2000 mg, time infinity, route oral; conditions: plasma; method in brief: as §3
[20] = AUC(0 to infinity) in nonfasting healthy human at 1000 mg, po administered as single dose measured after 72 hrs; format: ADME, organism-based; set-up: dose 1000 mg, time infinity, route oral; conditions: plasma; method in brief: as §3
[21] = Apparent oral clearance in fasting healthy human at 500 mg, po administered as single dose measured after 48 hrs; format: ADME, organism-based; conditions: in vivo; method in brief: as §3
[22] = Apparent oral clearance in fasting healthy human at 1000 mg, po administered as single dose measured after 48 hrs; format: ADME, organism-based; conditions: in vivo; method in brief: as §3
[23] = Apparent oral clearance in fasting healthy human at 2000 mg, po administered as single dose measured after 48 hrs; format: ADME, organism-based; conditions: in vivo; method in brief: as §1
[24] = Apparent oral clearance in nonfasting healthy human at 1000 mg, po administered as single dose measured after 72 hrs; format: ADME, organism-based; conditions: in vivo; method in brief: as §3
[25] = Median half life in fasting healthy human at 500 mg, po administered as single dose measured after 48 hrs; format: ADME, organism-based; conditions: in vivo; method in brief: as §1
Homo sapiens [26] = experiment: Median half life in fasting healthy human at 1000 mg, po administered as single dose measured after 48 hrs; format: ADME, organism-based; conditions: in vivo
[27] = Median half life in fasting healthy human at 2000 mg, po administered as single dose measured after 48 hrs; format: ADME, organism-based; conditions: in vivo; method in brief: as §1
[28] = Plasma clearance in fasting healthy human at 500 mg, po administered as single dose measured after 48 hrs; format: ADME, organism-based; method in brief: as §3
[29] = Plasma clearance in fasting healthy human at 1000 mg, po administered as single dose measured after 48 hrs; format: ADME, organism-based; method in brief: as §3
[30] = Plasma clearance in fasting healthy human at 2000 mg, po administered as single dose measured after 48 hrs; format: ADME, organism-based; method in brief: as §3
[31] = Apparent Cmax in nonfasting healthy human at 1000 mg, po administered as single dose measured after 72 hrs; format: ADME, organism-based; set-up: dose 1000 mg, route oral; conditions: in vivo; method in brief: as §3
[32] = Plasma clearance in nonfasting healthy human at 1000 mg, po administered as single dose measured after 72 hrs; format: ADME, organism-based; method in brief: as §3
Homo sapiens [33] = experiment: Toxicity in fasting healthy human assessed as adverse events at 500 mg, po administered as single dose measured after 48 hrs; format: organism-based; conditions: in vivo
Method in brief: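 Healthy subjects given single oral dose, 8 active and 2 placebo per group. Safety covered adverse events, vital signs, ECG (day 1 and week 4), hematology, chemistries, urinalysis before and after dosing. Follow-up visits at week 1 and week 4. Cohort safety was reviewed before the next dose group.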

Homo sapiens [34] = experiment: Toxicity in fasting healthy human assessed as feeling abnormal at 500 mg, po administered as single dose measured after 48 hrs; format: organism-based; conditions: in vivo
Method in brief: (§4)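 Randomized, placebo-controlled single oral dose in healthy adults, groups of 10 (8 drug, 2 placebo), dose escalated after safety review. Fasting groups got 500, 1,000 or 2,000 mg; one group got 1,000 mg fed. Treatment-emergent adverse events, vital signs, hematology, chemistries, urinalysis and ECG were recorded through day 1 and follow-up at weeks 1 and 4. Drug relation was judged blinded.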

Homo sapiens [35] = experiment: Toxicity in fasting healthy human assessed as back pain at 500 mg, po administered as single dose measured after 48 hrs; format: organism-based; conditions: in vivo; method in brief: as §4
Homo sapiens [36] = experiment: Toxicity in fasting healthy human assessed as headache at 500 mg, po administered as single dose measured after 48 hrs; format: organism-based; conditions: in vivo; method in brief: as §4
Homo sapiens [37] = experiment: Toxicity in fasting healthy human assessed as adverse events at 1000 mg, po administered as single dose measured after 48 hrs; format: organism-based; conditions: in vivo; method in brief: as §4
Homo sapiens [38] = experiment: Toxicity in fasting healthy human assessed as neutropenia at 1000 mg, po administered as single dose measured after 48 hrs; format: organism-based; conditions: in vivo; method in brief: as §4
Homo sapiens [39] = experiment: Toxicity in fasting healthy human assessed as constipation at 1000 mg, po administered as single dose measured after 48 hrs; format: organism-based; conditions: in vivo; method in brief: as §4
Homo sapiens [40] = experiment: Toxicity in healthy human assessed as adverse events at 1000 mg, po administered as single dose measured after 72 hrs; format: organism-based; conditions: in vivo; method in brief: as §4
Homo sapiens [41] = experiment: Toxicity in healthy human assessed as headache at 1000 mg, po administered as single dose measured after 72 hrs; format: organism-based; conditions: in vivo; method in brief: as §4

**Q.** Which results are given for `O=C(NN1C(=O)[C@@H]2[C@@H]3C=C[C@@H]([C@H]4C[C@@H]34)[C@@H]2C1=O)c1ccc(C(F)(F)F)cc1` [TECOVIRIMAT]?
**A.** half-life [1]: 26 h; half-life [2]: 40 h; half-life [3]: 22 h; half-life [4]: 17 h; Tmax [5]: 2 h; Tmax [6]: 3 h; Tmax [7]: 3 h; Tmax [8]: 5 h; Cmax [9]: 934 ng/mL; Cmax [10]: 1810 ng/mL; Cmax [11]: 2550 ng/mL; Cmax [12]: 2930 ng/mL; AUC(0-t) at 48 h [13]: 9880 ng·h/mL; AUC(0-t) at 48 h [14]: 21100 ng·h/mL; AUC(0-t) at 48 h [15]: 24500 ng·h/mL; AUC(0-t) at 72 h [16]: 34100 ng·h/mL; AUC(0-inf) [17]: 9810 ng·h/mL; AUC(0-inf) [18]: 24900 ng·h/mL; AUC(0-inf) [19]: 25700 ng·h/mL; AUC(0-inf) [20]: 35900 ng·h/mL; CL/F [21]: 883 mL/min; CL/F [22]: 817 mL/min; CL/F [23]: 1320 mL/min; CL/F [24]: 500 mL/min; half-life [25]: 20.9 h; t1/2 (Homo sapiens [26]): 19.8 h; half-life [27]: 18.9 h; CL/F [28]: 860 mL/min; CL/F [29]: 838 mL/min; CL/F [30]: 1290 mL/min; Cmax [31]: 3120 ng/mL; CL/F [32]: 513 mL/min; Activity (Homo sapiens [33]): 25%; Activity (Homo sapiens [34]): 12.5%; Activity (Homo sapiens [35]): 12.5%; Activity (Homo sapiens [36]): 12.5%; Activity (Homo sapiens [37]): 12.5%; Activity (Homo sapiens [38]): 12.5%; Activity (Homo sapiens [39]): 12.5%; Activity (Homo sapiens [40]): 12.5%; Activity (Homo sapiens [41]): 12.5%
